# Reference: article PMC4469273 (Current pharmaceutical biotechnology, 2014)
# Columns and labels:
# [1] = tested on: HUVEC invasion by S. aureus ATCC 29213 (MSSA); assay: Invasion assay: HUVEC infected with Alexa Fluor 488-labeled MSSA, flow cytometry; type: cell-based, human; details: for Internalized bacteria (% vehicle control ± SEM), RSM structural analog: N = 5
# HUVEC = assay: Cytotoxicity assay; type: cell-based, human; details: 10 μmol/L; for Mean fluorescence intensity (×10^4± SEM), Compound: PI fluorescence, N = 3
# Outline: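 HUVEC plated and compound-treated as for invasion: 1×10^5 cells/ml in 35 mm dishes or 1×10^4 cells/ml in 96-well plates, Attachment Factor-coated. Cells scraped and washed in FACS buffer (2% BSA/0.1% sodium azide/PBS). Brief incubation with propidium iodide at 0.5 mg/ml, then fluorescence read at once on Accuri C6 flow cytometer; MFI reported.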
# MSSA (ATCC 29213) = assay: Bactericidal activity assay, MSSA; type: cell-based, Staphylococcus aureus; details: 10 μmol/L; for CFU/ml (×10^10± SEM), Compound: 1 h, 1.2 × 10^8 CFU/ml incubated, N = 3
# Outline: (§1)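 Washed S. aureus (overnight TSB at 225 rpm, 37°C; subcultured; saline-washed), 1.2 × 10^8 CFU/ml, incubated with test compound or vehicle control in EndoGRO-LS medium (1 h, 5% CO2, 37°C). Serial dilutions plated on tryptic soy agar (18-20 h, 37°C); colonies counted and CFU/ml calculated.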
# β1 integrin subunit = assay: β1 integrin surface expression, flow cytometry; type: cell-based, human; details: 10 μmol/L, 18-20 h, vs vehicle control
# Outline: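 Following 18-20 h pretreatment (DMSO vehicle or test compound), integrin recycling stopped at 4°C for 15 min. Cells scraped and washed in FACS buffer, stained with PE-conjugated anti-β1 (30 min, on ice), then fixed in FACS buffer with 4% paraformaldehyde. PE MFI measured on 600 FSC-A/SSC-A-gated cells; expressed as percent control; Mann-Whitney Rank Sum test.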
# [2] = tested on: HUVEC adhesion to human fibronectin; assay: Fibronectin adhesion assay; type: cell-based; details: 10 μmol/L, 18-20 h; vehicle control 24±4%
# Outline: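 Compound or DMSO vehicle applied to HUVEC for 18-20 h (invasion-assay plating). Wells coated with human fibronectin (20 μg/ml, 2 h, 37°C) and blocked with 2% BSA (30 min, RT). Scraped cells counted by flow cytometry for input, re-plated 2 h at 37°C/5% CO2. After PBS washes, adherent cells trypsinized, fixed, counted; normalized to input. Two pooled experiments, n=8/treatment.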
# NRS123 = assay: Bactericidal activity assay, NRS123; type: cell-based, Staphylococcus aureus
# Outline: as §1
# [3] = tested on: actin stress fibers in HUVEC; assay: Actin stress fiber disassembly, immunofluorescence; type: cell-based, human; details: 10 μmol/L, 18-20 h, infected 1 h
# Outline: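 HUVEC (3 × 10^5/ml, Attachment Factor-coated glass-bottom dishes) pretreated 18-20 h with PEG vehicle or test compound. Infected with S. aureus (MOI 1200, 1 h, 5% CO2, 37°C), PBS-washed, fixed in 4% paraformaldehyde (30 min), then permeabilized/blocked in 0.1% Triton/1% BSA. Stained with Alexa Fluor 488 phalloidin (1:40), imaged by confocal (40X water immersion). Scored as % cells lacking stress fibers, 100-200 cells/treatment from random fields; χ2 test.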
# [4] = tested on: HUVEC infected with Staphylococcus aureus; assay: Transmission electron microscopy of infected HUVEC; type: cell-based, human; details: 10 μmol/L, 18-20 h pretreatment, infected 2 h
# Outline: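 Coverslip HUVEC (3 × 10^5/ml) pretreated 18-20 h with PEG vehicle or test compound, infected with S. aureus (MOI 30, 2 h, 37°C). Lysostaphin/gentamicin removal (45 min), then 24 h in antibiotic medium. Fixed in 2.5% glutaraldehyde/2.0% paraformaldehyde/2 mmol/L Ca/1 mmol/L Mg; post-fixed in 1% OsO4/1.5% ferrocyanide in 0.1 mol/L cacodylate. Ethanol/propylene oxide dehydration, resin embedding. Ultrathin sections stained with uranyl acetate/lead citrate, imaged at 120 kV.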
# [5] = tested on: vinculin-containing adhesion complexes in HUVEC; assay: Vinculin-containing adhesion complexes, immunofluorescence; type: cell-based, human; details: 10 μmol/L, 18-20 h; vehicle control 64%
# Outline: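 HUVEC at 3 × 10^4 on Attachment Factor-coated glass-bottom dishes, treated 18-20 h with DMSO vehicle or test compound. Fixed, then permeabilized/blocked (0.1% Triton/1% BSA). Stained with anti-vinculin (1:25), then rabbit anti-mouse Alexa Fluor 488 (1:250). Confocal imaging at 63X water immersion; Z-stack maximum projections. Percentage of cells with adhesion complexes from 100-200 cells/treatment in random fields; χ2 test.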
# MRSA252 NRS71 = assay: Bactericidal activity assay, MRSA252 NRS71; type: cell-based, Staphylococcus aureus; details: 10 μmol/L
# Outline: as §1
# [6] = tested on: HUVEC invasion by MRSA252 NRS71; assay: Invasion assay with hospital MRSA strain; type: cell-based, human; details: 10 μmol/L, 18-20 h pretreatment
# Outline: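 HUVEC pretreated 18-20 h with test compound or vehicle. MRSA252 NRS71 labeled through protein A with rabbit anti-mouse IgG Alexa Fluor 488 (final 8 μg/ml, RT, 20 min), washed, set to 3×10^8 CFU/ml. Infection at MOI 1440 (1 h, 37°C, 5% CO2), then lysostaphin (20 μg/ml)/gentamicin (50 μg/ml) for 45 min. Cells scraped and fixed in 1% BSA/0.74% formaldehyde; MFI from 1500 FSC/SSC-gated cells, as % control.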
# HUVEC invasion by NRS123 = assay: Invasion assay with community-acquired MRSA strain; type: cell-based, human; details: 10 μmol/L, 18-20 h pretreatment
# Outline: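 Attachment Factor-coated dishes seeded with HUVEC, pretreated 18-20 h with test compound or matched vehicle. Stocks were 5 mmol/L in DMSO or PEG, diluted to 1 mmol/L in solvent, then into EndoGRO-LS. Unlabeled saline-washed NRS123 at MOI 1440 (1 h, 37°C). Extracellular bacteria killed with 20 μg/ml lysostaphin/50 μg/ml gentamicin (45 min). Cells lysed with 1% saponin/PBS (20 min); dilutions plated on TSA (16 h), CFU/ml counted.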
# S. aureus pneumonia = details: cited from earlier work
# [7] = tested on: endothelial cell invasion by S. aureus; details: cited from earlier work
SMILES,"Internalized bacteria (% vehicle control ± SEM), RSM structural analog ([1]; 10 μmol/L)","Mean fluorescence intensity (×10^4± SEM), Compound (HUVEC)","CFU/ml (×10^10± SEM), Compound (MSSA (ATCC 29213)) [CFU/ml ×10^10]",further results
NS(=O)(=O)c1ccc(N2N=C(c3ccccc3)CC2c2ccc3c(c2)OCO3)cc1 (stereo not shown) [RSM 05],38 ± 3 % ^††,3.9 ± 0.2 ×10^4,1.6 ± 0.3,
COc1ccc(C2C(C)C(c3ccccc3)=NN2c2ccc(S(N)(=O)=O)cc2)cc1 (stereo not shown) [RSM 19],61 ± 2 % ^††,2.6 ± 0.01 ×10^4,,
COc1ccc(C2C3Cc4ccccc4C3=NN2c2ccc(S(N)(=O)=O)cc2)cc1 (stereo not shown) [RSM 21],79 ± 3 % ^†,2.8 ± 0.09 ×10^4,3.0 ± 0.2,
COc1ccc(C2=NN(c3ccc(S(N)(=O)=O)cc3)C(c3ccc4c(c3)OCO4)C2)cc1 (stereo not shown) [RSM 06],23 ± 1 % ^†††,2.8 ± 0.1 ×10^4,1.0 ± 0.3,
COc1ccc(C2=NN(c3ccc(S(N)(=O)=O)cc3)C(c3ccc(OC)c(OC)c3)C2)cc1 (stereo not shown) [RSM 16],63 ± 4 % ^†††,1.4 ± 0.2 ×10^4,1.8 ± 0.4,
"COc1ccc(C2CC(c3ccccc3)=NN2c2ccc(S(N)(=O)=O)cc2)cc1 (stereo not shown) [ML 141, 4-[3-(4-methoxyphenyl)-5-phenyl-3,4-dihydropyrazol-2-yl]benzenesulfonamide]",,2.1 ± 0.3 ×10^4,1.8 ± 0.6,"Mean fluorescence intensity in washout samples (reversibility) ([1]; 10 μmol/L 1 h pretreatment, media replaced with vehicle 40 min prior to invasion): returned to baseline; Mean fluorescence intensity compared to vehicle control ([1]; 10 μmol/L, 18-20 h pretreatment, 1 h infection): lower; Expression of β1 (β1 integrin subunit): No difference; Cytotoxicity in HUVEC (HUVEC; incubated 1 h): Cytotoxicity was not detected; HUVEC adhesion to fibronectin [2]: 14±2%; Bactericidal activity against NRS123 (NRS123; 10 μmol/L): Bactericidal activity was not detected; CFU/ml recovered, NRS123 (NRS123; 1.2 × 10^8 CFU/ml incubated, vehicle control 4.5 × 10^10 ±0.6): 5.6 × 10^10 ±1.5 CFU/ml; Actin stress fibers in infected cells [3]: remained intact; Organelles 24 h post-invasion (ultrastructure) [4]: remained intact; Filopodia at the host cell membrane in response to bacteria ([4]; 24 h post-invasion): not detected; HUVEC with vinculin-containing adhesion complexes [5]: 37%; Bactericidal activity against MRSA252 NRS71 (MRSA252 NRS71): Bactericidal activity was not detected; CFU/ml recovered, MRSA252 NRS71 (MRSA252 NRS71; 1 h, 1.2 × 10^8 CFU/ml incubated): 1.9 × 10^10 ±0.2 CFU/ml; Invasion by MRSA252 NRS71 [6]: inhibited invasion; Invasion by NRS123 (HUVEC invasion by NRS123): inhibited invasion; Bactericidal activity against MSSA (MSSA (ATCC 29213)): Bactericidal activity was not detected"
CCC(C)(C)C(=O)O[C@H]1C[C@@H](C)C=C2C=C[C@H](C)[C@H](CC[C@@H]3C[C@@H](O)CC(=O)O3)[C@H]21 [simvastatin],,,,Survival in a murine model of pneumonia (S. aureus pneumonia): improved survival; Endothelial cell invasion by S. aureus [7]: decreased
COc1ccc(C2=NN(c3ccc(S(N)(=O)=O)cc3)C(c3ccccc3)C2)cc1 (stereo not shown) [RSM 07],34 ± 2 % ^††,2.5 ± 0.4 ×10^4,2.8 ± 0.3,
COCCOc1ccc(C2=NN(c3ccc(S(N)(=O)=O)cc3)C(c3ccc(Cl)cc3)C2)cc1 (stereo not shown) [RSM 20],61 ± 4 % ^††,2.1 ± 0.2 ×10^4,2.1 ± 0.4,
COc1ccc(C2CC(c3ccccc3)=NN2c2ccc(S(N)(=O)=O)cc2)cc1OC (stereo not shown) [RSM 15],45 ± 1 % ^†††,4.0 ± 0.4 ×10^4,2.0 ± 0.2,
